Assay results from ChEMBL document CHEMBL2384973, “Pharmacological activity of retinoic acid receptor alpha-selective antagonists in vitro and in vivo” (ACS Med Chem Lett, 2013).
Values after ≈ are worked out from the molar mass of the structure shown. Active and inactive are the calls of the source. The rule behind the calls is not given here.

What was measured:
Mus musculus [1] = experiment: Toxicity in CD1 mouse assessed as change in testosterone levels at 2 to 10 mg/kg, po for 7 days by enzyme immunoassay relative to control; type: organism-based; set-up: dose 2-10 mg/kg, route oral; conditions: in vivo, 168 h
How it was run: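 Male CD1 mice treated orally at two regimens (2 or 10 mg/kg daily, 7 days); sera collected for testosterone determination, values plotted for individual mice.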

Mus musculus [2] = experiment: Toxicity in CD1 mouse assessed as change in body weight at 2 to 10 mg/kg, po; type: organism-based; set-up: dose 2-10 mg/kg, route oral; conditions: in vivo
How it was run: (§1)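 Male CD1 mice gavaged daily with 2 or 10 mg/kg for 7 days, vehicle controls; body weight followed throughout; testes weighed one month post-treatment; mean ± SD of five mice per regimen, paired Student's t-test against age-matched controls.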

Mus musculus [3] = experiment: Inhibition of spermatogenesis in CD1 mouse assessed as change in motility of epididymal sperm at 10 mg/kg, po for 7 days measured after 1 month by bright-field microscopic analysis; type: functional, organism-based; set-up: dose 10 mg/kg
Mus musculus [4] = experiment: Inhibition of spermatogenesis in CD1 mouse assessed as change in morphology of caudal epididymides at 10 mg/kg, po for 7 days measured after 1 month by bright-field microscopic analysis; type: functional, organism-based; set-up: dose 10 mg/kg
How it was run: (§2)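 Male CD1 mice dosed by oral gavage at 2 or 10 mg/kg daily for 7 days, controls vehicle only; testes and epididymides collected one month post-treatment for histological staging of tubules (spermatid alignment at stage VIII, sperm release at stage IX).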

Mus musculus [5] = experiment: Inhibition of spermatogenesis in CD1 mouse assessed as asynchronization of spermatogenic cell association at 10 mg/kg, po for 7 days measured after 1 month by bright-field microscopic analysis; type: functional, organism-based; set-up: dose 10 mg/kg; how it was run: as §2
Mus musculus [6] = experiment: Inhibition of spermatogenesis in CD1 mouse assessed as presence of vacuolar-like spaces at 10 mg/kg, po for 7 days measured after 1 month by bright-field microscopic analysis; type: functional, organism-based; set-up: dose 10 mg/kg; how it was run: as §2
Mus musculus [7] = experiment: Toxicity in CD1 mouse assessed as change in testicular weight at 2 to 10 mg/kg, po for 7 days relative to control; type: organism-based; set-up: dose 2-10 mg/kg, route oral; conditions: in vivo, 168 h; how it was run: as §1
Mus musculus [8] = experiment: Inhibition of spermatogenesis in CD1 mouse assessed as change in sperm release at stage 9 into lumen in testes at 2 to 10 mg/kg, po for 7 days measured after 1 month by bright-field microscopic analysis relative to control; type: functional, organism-based; how it was run: as §2
Mus musculus [9] = experiment: Inhibition of spermatogenesis in CD1 mouse assessed as change in alignment of step 16 spermatids at lumen in stage 8 tubules in testes at 2 to 10 mg/kg, po for 7 days measured after 1 month by bright-field microscopic analysis relative to control; type: functional, organism-based; how it was run: as §2
[10] = Drug uptake in CD1 mouse testes at 39 mg/kg, po; type: ADME, organism-based, Testis; set-up: dose 39 mg/kg, route oral; conditions: in vivo
[11] = Drug uptake in CD1 mouse testes at 3 mg/kg, iv; type: ADME, organism-based, Testis; set-up: dose 3 mg/kg, route intravenous; conditions: in vivo
Mus musculus [12] = experiment: Effect on spermatogenesis in CD1 mouse assessed as sperm release into testicular lumen at 10 mg/kg, iv after 7 days; type: functional, organism-based; set-up: dose 10 mg/kg
How it was run: (§3)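 Male mice given 10 mg/kg intravenously daily; testes examined histologically at end of treatment (6 days, n = 2; 7 days, n = 2) for spermatid alignment and sperm release into the lumen; vehicle controls.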

Caco-2 [13] = experiment: Permeability from basolateral to apical side in human Caco2 cells at 10^-5 M at pH 6.5 to 7.4; type: ADME, cell-based; conditions: caco-2, pH 6.5, 10 µM
How it was run: (§4)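 Caco-2 monolayers with apical/basolateral pH gradient 6.5/7.4, compound at 1.0 × 10–5 M; apparent permeability (cm/s) measured in A→B and B→A directions, with percent recovery reported.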

Mus musculus [14] = experiment: Effect on spermatogenesis in CD1 mouse assessed as disruptive effect on spermatid alignment at 10 mg/kg, iv after 7 days; type: functional, organism-based; set-up: dose 10 mg/kg; how it was run: as §3
[15] = Permeability from basolateral to apical side in human Caco2 cellsassessed as drug recovery at 10^-5 M at pH 6.5 to 7.4; type: ADME, cell-based; conditions: Caco-2, pH 6.5, read-out: permeability; how it was run: as §4
[16] = Metabolic stability in CD1 mouse liver microsomes assessed as parent compound remaining at 10^-6 M after 60 mins; type: ADME, Microsome; conditions: read-out: Stability
How it was run: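 CD-1 mouse liver microsomes incubated with compound at 1.0 × 10–6 M for 60 min; percent parent compound remaining determined.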

[17] = Metabolic stability in CD1 mouse intestinal microsomes assessed as parent compound remaining at 10^-6 M after 60 mins; type: ADME, Intestine; conditions: read-out: Stability
How it was run: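 CD-1 mouse intestinal microsomes incubated with compound at 1.0 × 10–6 M for 60 min; percent parent remaining determined.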

Plasma [18] = experiment: Fraction unbound in CD1 mouse plasma; type: ADME, cell-free
How it was run: (§5)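 Binding to CD-1 mouse plasma proteins tested at 1.0 × 10–5 M; percent bound and percent recovery reported.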

Mus musculus [19] = experiment: Effect on spermatogenesis in CD1 mouse assessed as disruptive effect on spermatid alignment at 10 mg/kg, iv after 6 days; type: functional, organism-based; set-up: dose 10 mg/kg; how it was run: as §3
[20] = Permeability from apical to basolateral side in human Caco2 cells assessed as drug recovery at 10^-5 M at pH 6.5 to 7.4; type: ADME, cell-based; conditions: Caco-2, pH 6.5, read-out: permeability; how it was run: as §4
Mus musculus [21] = experiment: Effect on spermatogenesis in CD1 mouse assessed as sperm release into testicular lumen at 10 mg/kg, iv after 6 days; type: functional, organism-based; set-up: dose 10 mg/kg; how it was run: as §3
Plasma [22] = experiment: Drug recovery in CD1 mouse plasma 10^-5 M; type: ADME, cell-free; conditions: 10 µM; how it was run: as §5
Caco-2 [23] = experiment: Permeability from apical to basolateral side in human Caco2 cells at 10^-5 M at pH 6.5 to 7.4; type: ADME, cell-based; conditions: caco-2, pH 6.5, 10 µM; how it was run: as §4
Plasma [24] = experiment: Plasma protein binding in CD1 mouse at 10^-5 M; type: ADME, cell-free; conditions: 10 µM; how it was run: as §5
[25] = Partition coefficient, log D of the compound in n-octanol-PBS at 10^-4 M at pH 7.4; type: physicochemical; conditions: octanol/water, pH 7.4, 100 µM
How it was run: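 log D determined at pH 7.4 by n-octanol/PBS partitioning, reported as weighted average.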

[26] = Aqueous solubility of the compound in PBS at pH 7.4; type: physicochemical; conditions: buffer
How it was run: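 Aqueous solubility determined in PBS buffer, pH 7.4; tested range <1–200 μM.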

[27] = Chemical stability of the compound by HPLC-MS analysis; type: physicochemical
[28] = molecular target: T1, Retinoic acid receptor alpha (Homo sapiens) (UniProt P10276); experiment: Antagonist activity at human RARalpha expressed in human HeLa cells assessed as inhibition of ATRA-induced RARE-chloramphenicol acetyltransferase reporter gene expression after 24 hrs by transactivation competition assay; type: cell-based
T1 sequence (whole entry): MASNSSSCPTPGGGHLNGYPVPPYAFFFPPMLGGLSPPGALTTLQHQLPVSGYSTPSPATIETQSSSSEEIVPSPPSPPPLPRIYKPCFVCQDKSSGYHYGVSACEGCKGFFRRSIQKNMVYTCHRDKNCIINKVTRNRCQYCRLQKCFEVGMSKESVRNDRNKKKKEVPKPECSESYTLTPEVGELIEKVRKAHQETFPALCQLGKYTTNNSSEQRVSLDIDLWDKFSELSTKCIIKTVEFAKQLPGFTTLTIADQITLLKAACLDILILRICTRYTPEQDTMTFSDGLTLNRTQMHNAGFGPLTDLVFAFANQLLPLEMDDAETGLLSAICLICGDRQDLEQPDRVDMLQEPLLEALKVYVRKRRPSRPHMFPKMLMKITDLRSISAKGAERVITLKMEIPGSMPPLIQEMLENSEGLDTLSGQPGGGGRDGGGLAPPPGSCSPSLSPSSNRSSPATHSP
How it was run: (§6)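 HeLa cells cotransfected with RAR constructs and a constant beta-galactosidase plasmid as internal control, given 10–7 M ATRA (submaximal) plus increasing concentrations of compound; CAT reporter expression measured after 24 h. RARα, RARβ and RARγ tested. Vehicle control was dilution medium without retinoid; ATRA served as positive control.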

[29] = molecular target: T1, Retinoic acid receptor alpha (Homo sapiens); experiment: Antagonist activity at human RARalpha expressed in human HeLa cells assessed as inhibition of ATRA-induced RARE transactivation after 24 hrs by chloramphenicol acetyltransferase reporter gene assay; type: cell-based; how it was run: as §6
Mus musculus [30] = experiment: Defect in spermatogenesis in CD1 mouse testicular tubules at 10 mg/kg, ip after 7 days; type: functional, organism-based; set-up: dose 10 mg/kg
How it was run: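 Male mice dosed intraperitoneally at 10 mg/kg daily for 7 days (n = 4); testicular tubules examined histologically one day post-treatment for retained spermatids, with defects quantified.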

Mus musculus [31] = experiment: Effect on spermatogenesis in CD1 mouse at 10 mg/kg, iv for 7 days measured after 4 weeks; type: functional, organism-based; set-up: dose 10 mg/kg
How it was run: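 Male mice dosed intravenously at 10 mg/kg; testes examined histologically 4 weeks post-treatment for spermatogenesis.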

Mus musculus [32] = experiment: Effect on spermatogenesis in CD1 mouse assessed as sperm release into testicular lumen at 2 to 10 mg/kg, po for 7 days; type: functional, organism-based; how it was run: as §2
Mus musculus [33] = experiment: Effect on spermatogenesis in CD1 mouse assessed as disruptive effect on spermatid alignment at 2 to 10 mg/kg, po for 7 days; type: functional, organism-based; how it was run: as §2

remaining at 1 h, 1 µM [16] [%]	recovery at 10 µM [20] [%]	Drug recovery (Plasma [22]) [%]	permeability (Caco-2 [23]) [×10⁻⁶ cm/s]	PPB (Plasma [24]) [%]	logD [25]	solubility [26] [µM]	Stability [27]	SMILES	Activity (Mus musculus [1])	Activity (Mus musculus [2])	inhibition (Mus musculus [3])	inhibition (Mus musculus [4])	inhibition (Mus musculus [5])	inhibition (Mus musculus [6])	Activity (Mus musculus [7])	inhibition (Mus musculus [8])	inhibition (Mus musculus [9])	also measured
–	–	–	–	–	–	–	–	CC1(C)CC=C(c2cnc3ccccc3c2)c2cc(C(=O)Nc3ccc(C(=O)O)cc3)ccc21	Non-toxic	Non-toxic	inactive	inactive	inactive	inactive	Non-toxic	inactive	inactive	–
49	20	99.8	8.3	99.2	3.84	136 (≈ 56 µg/mL)	Stable	Cc1ccc(C2=CCC(C)(C)c3ccc(C(=O)Nc4ccc(C(=O)O)cc4)cc32)cc1	Non-toxic	Non-toxic	inactive	inactive	inactive	inactive	Non-toxic	inactive	inactive	Drug uptake [10]: Not Active; Drug uptake [11]: Active; Activity (Mus musculus [12]): Active; permeability (Caco-2 [13]): 0.7 ×10⁻⁶ cm/s; Activity (Mus musculus [14]): Active; recovery at 10 µM [15]: 46%; remaining at 1 h, 1 µM [17]: 86%; Fu (Plasma [18]): 0.8%; Activity (Mus musculus [19]): Active; Activity (Mus musculus [21]): Active; Activity [28]: Active; Activity [29]: Active; Activity (Mus musculus [30]): Active; Activity (Mus musculus [31]): inactive
79	14	93.3	< 0.7	95.3	3.25	3.1 (≈ 1.18 µg/mL)	Stable	CC1(C)CC=C(c2ccccc2)c2cc(/C=C/c3ccc(C(=O)O)cc3)ccc21	–	–	–	–	–	–	–	–	–	Activity (Mus musculus [32]): Active; Activity (Mus musculus [33]): Active
